This is an account of results in ChEMBL document CHEMBL3407466, “Discovery of an oral respiratory syncytial virus (RSV) fusion inhibitor (GS-5806) and clinical proof of concept in a human RSV challenge study” (J Med Chem, 2015).

One may read the chromatographic logD as a lipophilicity value derived from retention on a column. One may read the Kp as tissue or fluid exposure divided by exposure in the circulation. Usually clearance stands for the rate of elimination divided by the concentration.

A short description of series [1]: Lipophilicity, log D of the compound by chromatography. It is filed as physicochemical.
A short description of series [2]: Oral bioavailability in Sprague-Dawley rat at 4 mg/kg. It is filed as ADME, organism-based. Conditions: in vivo; call rule not given here. Put shortly: (§1)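 IV parameters were taken from a 1 mg/kg dose given as a 30 min infusion.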
The nature of series [3]: Terminal half life in po dosed beagle dog. The format is ADME, organism-based, Canis lupus familiaris. Conditions: in vivo, read-out: beta t1/2 (converted).
Series [4] in a line: Ratio of AUC (0 to 12 hrs) in epithelial lining fluid to AUC (0 to 12 hrs) in plasma of Sprague-Dawley rat at 1 mg/kg, iv. The format is ADME, organism-based. The arrangement: dose 1 mg/kg, route intravenous.
The nature of series [5]: Clearance in cynomolgus monkey at 1 mg/kg, iv administered as infusion over 30 mins. The format is ADME, organism-based, Macaca fascicularis. The arrangement: dose 1 mg/kg, route intravenous. Particulars: in vivo.
Series [6] is described as follows: Drug uptake in bovine lung relative to plasma level. The format is ADME, Bos taurus. Particulars: cattle.
Series [7] is described as follows: Clearance in beagle dog at 1 mg/kg, iv administered as infusion over 30 mins. The arrangement: dose 1 mg/kg, route intravenous. Particulars: in vivo. It is filed as ADME, organism-based, Canis lupus familiaris.
Series [8] is described as follows: Oral bioavailability in beagle dog at 4 mg/kg. Conditions: in vivo. The format is ADME, organism-based, Canis lupus familiaris.
Series [9] is described as follows: Volume of distribution at steady state in Sprague-Dawley rat. The format is ADME, organism-based. Conditions: in vivo, read-out: Vdss.
Series [10] is described as follows: Terminal half life in po dosed Sprague-Dawley rat. The format is ADME, organism-based. Conditions: in vivo, read-out: beta t1/2 (converted).
Another series relates to Lung. As to the kind of experiment: Drug uptake in lung tissue of Sprague-Dawley rat at 1 mg/kg, iv relative to plasma level. The format is ADME, organism-based. The arrangement: dose 1 mg/kg, route intravenous. Conditions: in vivo.
Series [11] concerns Plasma. Nature of the series: Drug uptake in epithelial lining fluid of Sprague-Dawley rat at 1 mg/kg, iv relative to plasma level. The format is ADME, organism-based. The arrangement: dose 1 mg/kg, route intravenous. Particulars: in vivo.
Series [12] is described as follows: Volume of distribution at steady state in cynomolgus monkey. It is filed as ADME, organism-based, Macaca fascicularis. Conditions: in vivo, read-out: Vdss.
The nature of series [13]: Clearance in Sprague-Dawley rat at 1 mg/kg, iv administered as infusion over 30 mins. The format is ADME, organism-based. The arrangement: dose 1 mg/kg, route intravenous. Conditions: in vivo. In short, it runs like this: as §1
A short description of series [14]: Volume of distribution at steady state in beagle dog. It is filed as ADME, organism-based, Canis lupus familiaris. Conditions: in vivo, read-out: Vdss.
Series [15] in a line: Ratio of AUC (0 to 12 hrs) in lung to AUC (0 to 12 hrs) in plasma of Sprague-Dawley rat at 1 mg/kg, iv. The format is ADME, organism-based. The arrangement: dose 1 mg/kg, route intravenous.
The nature of series [16]: Oral bioavailability in cynomolgus monkey at 4 mg/kg. Particulars: in vivo. The format is ADME, organism-based, Macaca fascicularis.
The subject of series [17] is Plasma. Nature of the series: Drug uptake in dog lung relative to plasma level. The format is ADME, Canis lupus familiaris.
Series [18] can be described thus: Terminal half life in po dosed human. The format is ADME, organism-based. Conditions: in vivo, read-out: beta t1/2 (converted).
A short description of series [19]: Terminal half life in po dosed cynomolgus monkey. The format is ADME, organism-based, Macaca fascicularis. Conditions: in vivo, read-out: beta t1/2 (converted).

Take `COC(=O)Nc1ccccc1C(=O)N1CCCC[C@H]1c1cc2[nH]c(C)c(C)c(=O)n2n1`: the chromatographic logD in series [1] stood at 1.3. Take `Cc1cn2nc([C@@H]3CCCCN3C(=O)c3cc(Cl)ccc3NS(C)(=O)=O)cc2nc1N1CC(O)C1`: the bioavailability in series [2] was 42%. In addition, the chromatographic logD in series [1] was found to be 2.7. For `Cc1cn2nc([C@@H]3CCCCN3C(=O)c3ccccc3NS(C)(=O)=O)cc2nc1C`, the bioavailability in [2] was 18%. The same molecule displayed a chromatographic logD in series [1] of 3. Consider `Cc1ccc(NS(C)(=O)=O)c(C(=O)N2CCCC[C@H]2c2cc3nc(C)c(C)c(C)n3n2)c1`, for which the bioavailability in series [2] was 26%. Moreover, the chromatographic logD in series [1] was 3.1.

For `Cc1[nH]c2cc([C@@H]3CCCCN3C(=O)c3ccccc3N)nn2c(=O)c1C`, the chromatographic logD in series [1] is 1.4.

`Cc1[nH]c2cc([C@@H]3CCCCN3C(=O)c3ccccc3NS(C)(=O)=O)nn2c(=O)c1C`: the bioavailability in series [2] was found to be 1.5%. Besides, in series [1], the chromatographic logD is 1.3.

For `Cc1cn2nc([C@@H]3CCCCN3C(=O)c3cc(Cl)ccc3NS(C)(=O)=O)cc2nc1N1CC[C@H](C#N)C1`, in series [1], the chromatographic logD is 3.6.

`Cc1cn2nc([C@@H]3CCCCN3C(=O)c3cc(Cl)ccc3NS(C)(=O)=O)cc2nc1N1CCC(F)(F)C1`: in series [1], the chromatographic logD is 4.2. In the case of `Cc1ccc(NS(C)(=O)=O)c(C(=O)N2CCCC[C@H]2c2cc3nc(C)c(C)cn3n2)c1`, the bioavailability in series [2] was determined as 86%. The same molecule came in with a chromatographic logD in series [1] of 3.1.

In series [1], `Cc1[nH]c2cc([C@@H]3CCCCN3C(=O)c3ccccc3O)nn2c(=O)c1C` came in with a chromatographic logD of 1.1.

In series [1], `Cc1[nH]c2cc([C@@H]3CCCCN3C(=O)c3cccc(F)c3NS(C)(=O)=O)nn2c(=O)c1C` gave a chromatographic logD of 1.3. As for `Cc1[nH]c2cc([C@@H]3CCCCN3C(=O)c3cc(Br)ccc3NS(C)(=O)=O)nn2c(=O)c1C`, the chromatographic logD in series [1] came out at 2.

Regarding `Cc1cn2nc([C@@H]3CCCCN3C(=O)c3cc(Cl)ccc3NS(C)(=O)=O)cc2nc1N1CC[C@H](N)C1` [PRESATOVIR], the half-life was 8.9 h in series [3], 3.4 h in [10], 35 h in series [18] and 10 h in [19]. Besides, the Kp in series [4] worked out at 10; in series [15], 26. Moreover, the figures for the clearance in series [5], in series [7] and in [13] were 6 mL/min/kg, 3.83 mL/min/kg and 32.2 mL/min/kg, respectively. The results for the bioavailability in series [2], in series [8] and in series [16] were 46%, 130% and 60%, respectively. The same molecule registered a chromatographic logD in series [1] of 2. Further, the Drug uptake result in series [6] was “Active”; with Lung, “Not Active”; in the series on Plasma [11], “Not Active”; in the series with Plasma [17], “Active”. Further, the Vd in series [9] amounted to 9.75 L/kg; in series [12], 4.95 L/kg; in [14] it was 2.91 L/kg. The molecule `Cc1cn2nc([C@@H]3CCCCN3C(=O)c3cc(Cl)ccc3NS(C)(=O)=O)cc2nc1N1CC(F)C1` had a chromatographic logD in series [1] of 3.7.

The molecule `Cc1cn2nc([C@@H]3CCCCN3C(=O)c3cc(Cl)ccc3NS(C)(=O)=O)cc2nc1N1CC[C@@H](N)C1` came in with a chromatographic logD in series [1] of 2. Turning to `Cc1[nH]c2cc([C@@H]3CCCCN3C(=O)c3ccccc3NS(=O)(=O)C3CC3)nn2c(=O)c1C`, the chromatographic logD in series [1] was 1.6. Consider `Cc1ccc(NS(C)(=O)=O)c(C(=O)N2CCCC[C@H]2c2cc3[nH]c(C)c(C)c(=O)n3n2)c1`, for which the chromatographic logD in series [1] stood at 1.7. Molecule `Cc1[nH]c2cc([C@@H]3CCCCN3C(=O)c3cc(F)ccc3NS(C)(=O)=O)nn2c(=O)c1C` yielded a chromatographic logD in series [1] of 1.4. Turning to `Cc1cn2nc([C@@H]3CCCCN3C(=O)c3cc(Cl)ccc3NS(C)(=O)=O)cc2nc1N1CCC1`, the chromatographic logD in [1] amounted to 3.8. The molecule `Cc1[nH]c2cc([C@@H]3CCCCN3C(=O)c3cc(Cl)ccc3NS(C)(=O)=O)nn2c(=O)c1C` had a chromatographic logD in series [1] of 1.9. Same read-out and setting: the result for `Cc1[nH]c2cc([C@@H]3CCCCN3C(=O)c3c(Cl)cccc3NS(C)(=O)=O)nn2c(=O)c1C` reads 1.8; that for `Cc1cn2nc([C@@H]3CCCCN3C(=O)c3cc(Cl)ccc3NS(C)(=O)=O)cc2nc1N1CC(C#N)C1`, 3.3; that for `Cc1[nH]c2cc([C@@H]3CCCCN3C(=O)c3ccccc3)nn2c(=O)c1C`, 1.4.

As for `Cc1cn2nc([C@@H]3CCCCN3C(=O)c3cc(Cl)ccc3NS(C)(=O)=O)cc2nc1N1CC(N)C1`, in series [2], the bioavailability amounted to 67%. Moreover, the chromatographic logD in series [1] was 2.1. In series [1], `Cc1cn2nc([C@@H]3CCCCN3C(=O)c3cc(Cl)ccc3NS(C)(=O)=O)cc2nc1N1CC[C@H](O)C1` gave a chromatographic logD of 2.9.

In the case of `CC(=O)Nc1ccccc1C(=O)N1CCCC[C@H]1c1cc2[nH]c(C)c(C)c(=O)n2n1`, the chromatographic logD in series [1] is 0.88. Consider `Cc1cn2nc([C@@H]3CCCCN3C(=O)c3cc(Cl)ccc3NS(C)(=O)=O)cc2nc1N1CC[C@@H](C#N)C1`, for which, in [1], the chromatographic logD was found to be 3.7. In turn, `CNc1c(C)c(C)nc2cc([C@@H]3CCCCN3C(=O)c3ccccc3NS(C)(=O)=O)nn12` registered a chromatographic logD in series [1] of 2.6. The same measure, in the same setting: the result for `Cc1ccc(NS(C)(=O)=O)c(C(=O)N2CCCC[C@H]2c2cc3nc(C4CC4)c(C)cn3n2)c1` reads 4.1; that for `Cc1nc2cc([C@@H]3CCCCN3C(=O)c3ccccc3NS(C)(=O)=O)nn2c(C)c1C`, 2.7; that for `Cc1ccc(NS(C)(=O)=O)c(C(=O)N2CCCC[C@H]2c2cc3nc(C4CC4)ccn3n2)c1`, 3.7. Regarding `Cc1ccc(NS(C)(=O)=O)c(C(=O)N2CCCC[C@H]2c2cc3nc(C)cc(C)n3n2)c1`, the chromatographic logD in series [1] stood at 2.7. The same measure, in the same setting: to `Cc1[nH]c2cc([C@@H]3CCCCN3C(=O)c3ccc(F)cc3NS(C)(=O)=O)nn2c(=O)c1C` belongs 1.5; to `Cc1[nH]c2cc([C@@H]3CCCCN3C(=O)c3cc(-c4ccccc4)ccc3NS(C)(=O)=O)nn2c(=O)c1C`, 2.6. In [1], `Cc1cn2nc([C@@H]3CCCCN3C(=O)c3cc(Cl)ccc3NS(C)(=O)=O)cc2nc1N1CCCC1` returned a chromatographic logD of 4.4. Take `Cc1[nH]c2cc([C@@H]3CCCCN3C(=O)c3ccccc3N(C)S(C)(=O)=O)nn2c(=O)c1C`: the chromatographic logD in [1] came to 1.1. In the case of `Cc1[nH]c2cc([C@@H]3CCCCN3C(=O)c3cc(C(F)(F)F)ccc3NS(C)(=O)=O)nn2c(=O)c1C`, in series [1], the chromatographic logD was 1.9. `Cc1ccc(NS(C)(=O)=O)c(C(=O)N2CCCC[C@H]2c2cc3nc(C4CC4)cc(C)n3n2)c1`: the bioavailability in series [2] was 42%. Also, the chromatographic logD in series [1] is 3.5. `CNc1c(C)c(C)nc2cc([C@@H]3CCCCN3C(=O)c3cc(C)ccc3NS(C)(=O)=O)nn12` yielded a chromatographic logD in series [1] of 2.8. For the molecule `Cc1cn2nc([C@@H]3CCCCN3C(=O)c3cc(Cl)ccc3NS(C)(=O)=O)cc2nc1N1CC[C@@H](O)C1`, the bioavailability in series [2] was determined as 71%. The chromatographic logD in [1] came out at 2.8.
